The record followed here is ChEMBL document CHEMBL1125243, “Design of potent oxytocin antagonists featuring D-tryptophan at position 2” (J Med Chem, 1991).

Numbered stars: 1 amine (or outer) side, 2 acyl side, 3 side chain; on linkers, the order of the positions; unused ones are H or OH. Bridge positions count the residues as written; N and C are the ends. Square brackets hold non-standard residues; d marks the D form. Peptide text beside a SMILES is read from it. X1 = O=C(CC1(S[*:2])CCCCC1)[*:1]

The species named for assay [1] is Rattus norvegicus. Put plainly: Competitive antagonist action against oxytocin contractile action in rat uterus(in vitro). Conditions: read-out: pA2 (converted). It counts as functional. In short, it runs like this: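 Isolated uteri from rats in natural estrus, incubated in Van Dyke-Hastings solution with 0.5 mM Mg²⁺. Isometric contractions to synthetic OT recorded by force transducer; response quantified by integrating area under peaks. pA₂ determined by Schild method; at least four separate assays per antagonist.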

The species entered for assay [2] is Rattus norvegicus. Put plainly: Effective dose (antagonist) that reduces the response to an agonist (oxytocin) by one-half. It is filed as functional. In short, it runs like this: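 Isolated estrous rat uterus in Van Dyke-Hastings solution with 0.5 mM Mg²⁺; OT-evoked isometric contractions quantified as integrated peak area. Effective dose taken as molar antagonist concentration halving the agonist response; at least four separate assays.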

The species named for assay [3] is Rattus norvegicus. Put plainly: Antidiuretic action in water-loaded rats under ethanol anesthesia. It is filed as functional, organism-based. Conditions: Urine, read-out: pA2 (converted). The method, boiled down:
(§1)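 Antagonism tested in vivo in water-loaded rats under ethanol anesthesia, with ADH as the agonist standard. The effective dose is the antagonist amount that halves the response to agonist. An in vivo pA₂ was estimated by dividing the effective dose by an assumed volume of distribution of 67 mL/kg. Values reported as mean ± SE.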

The species named for assay [4] is Rattus norvegicus. The assay can be described thus: Antidiuretic potency was evaluated and expressed as effective dose. It counts as functional, Urine. The method, boiled down: as §1

Turning to `CC[C@H](C)[C@@H]1NC(=O)[C@@H](Cc2c[nH]c3ccccc23)NC(=O)CC2(CCCCC2)SSC[C@@H](C(=O)N2CCC[C@H]2C(=O)N[C@@H](CCCN=C(N)N)C(=O)NCC(N)=O)NC(=O)[C@H](CC(N)=O)NC(=O)[C@H]([C@@H](C)O)NC1=O` [listing 1 of 2 here], the Kb in the assay listed under Rattus norvegicus [1] was 33.1 nM.

Consider `CC[C@H](C)[C@@H]1NC(=O)[C@@H](Cc2c[nH]c3ccccc23)NC(=O)CC2(CCCCC2)SSC[C@@H](C(=O)N2CCC[C@H]2C(=O)N[C@@H](CCCN=C(N)N)C(=O)NCC(N)=O)NC(=O)[C@H](CC(N)=O)NC(=O)[C@H]([C@@H](C)O)NC1=O` [listing 2 of 2 here], for which, in the assay filed under Rattus norvegicus [2], the ED50 stood at 46.8 nM.

As for `CC[C@H](C)[C@@H]1NC(=O)[C@@H](Cc2c[nH]c3ccccc23)NC(=O)CC2(CCCCC2)SSC[C@@H](C(=O)N2CCC[C@H]2C(=O)N[C@@H](CCCN=C(N)N)C(=O)NCC(N)=O)NC(=O)[C@H](CC(N)=O)NC(=O)[C@H](C(C)C)NC1=O` [listing 1 of 2 here], the Kb in the assay listed under Rattus norvegicus [1] is 26.3 nM.

With `CC[C@H](C)[C@@H]1NC(=O)[C@@H](Cc2c[nH]c3ccccc23)NC(=O)CC2(CCCCC2)SSC[C@@H](C(=O)N2CCC[C@H]2C(=O)N[C@@H](CCCN=C(N)N)C(=O)NCC(N)=O)NC(=O)[C@H](CC(N)=O)NC(=O)[C@H](C(C)C)NC1=O` [listing 2 of 2 here], the ED50 in the assay listed under Rattus norvegicus [2] is 26.9 nM.

Regarding `CC[C@H](C)[C@@H]1NC(=O)[C@H](Cc2ccccc2)NC(=O)[C@@H](Cc2c[nH]c3ccccc23)NC(=O)CC2(CCCCC2)SSC[C@@H](C(=O)N2CC=C[C@H]2C(=O)N[C@@H](CCCN=C(N)N)C(=O)NCC(N)=O)NC(=O)[C@H](CC(N)=O)NC1=O` [listing 1 of 2 here], in the assay listed under Rattus norvegicus [1], the Kb is 38 nM.

`CC[C@H](C)[C@@H]1NC(=O)[C@H](Cc2ccccc2)NC(=O)[C@@H](Cc2c[nH]c3ccccc23)NC(=O)CC2(CCCCC2)SSC[C@@H](C(=O)N2CC=C[C@H]2C(=O)N[C@@H](CCCN=C(N)N)C(=O)NCC(N)=O)NC(=O)[C@H](CC(N)=O)NC1=O` [listing 2 of 2 here] came in with an ED50 in the assay listed under Rattus norvegicus [2] of 38.6 nM.

On to `CC[C@H](C)[C@@H]1NC(=O)[C@H]([C@@H](C)CC)NC(=O)[C@@H](Cc2c[nH]c3ccccc23)NC(=O)CC2(CCCCC2)SSC[C@@H](C(=O)N2CCC[C@H]2C(=O)N[C@@H](CCCN=C(N)N)C(=O)NCC(N)=O)NC(=O)[C@H](CC(N)=O)NC1=O` [listing 1 of 2 here], for which the Kb in the assay listed under Rattus norvegicus [1] is 34.7 nM.

As to `CC[C@H](C)[C@@H]1NC(=O)[C@H]([C@@H](C)CC)NC(=O)[C@@H](Cc2c[nH]c3ccccc23)NC(=O)CC2(CCCCC2)SSC[C@@H](C(=O)N2CCC[C@H]2C(=O)N[C@@H](CCCN=C(N)N)C(=O)NCC(N)=O)NC(=O)[C@H](CC(N)=O)NC1=O` [listing 2 of 2 here], the ED50 in the assay listed under Rattus norvegicus [2] was 35.3 nM.

With `CC[C@H](C)[C@@H]1NC(=O)[C@H](Cc2ccc(Cl)cc2)NC(=O)[C@@H](Cc2c[nH]c3ccccc23)NC(=O)CC2(CCCCC2)SSC[C@@H](C(=O)N2CCC[C@H]2C(=O)N[C@@H](CCCN=C(N)N)C(=O)NCC(N)=O)NC(=O)[C@H](CC(N)=O)NC1=O` [listing 1 of 2 here], the Kb in the assay listed under Rattus norvegicus [1] was 36.3 nM.

In turn, `CC[C@H](C)[C@@H]1NC(=O)[C@H](Cc2ccc(Cl)cc2)NC(=O)[C@@H](Cc2c[nH]c3ccccc23)NC(=O)CC2(CCCCC2)SSC[C@@H](C(=O)N2CCC[C@H]2C(=O)N[C@@H](CCCN=C(N)N)C(=O)NCC(N)=O)NC(=O)[C@H](CC(N)=O)NC1=O` [listing 2 of 2 here] displayed an ED50 in the assay filed under Rattus norvegicus [2] of 40.2 nM.

In the case of `NC(=O)CC[C@@H]1NC(=O)[C@H](Cc2ccccc2)NC(=O)[C@@H](Cc2c[nH]c3ccccc23)NC(=O)CC2(CCCCC2)SSC[C@@H](C(=O)N2CCC[C@H]2C(=O)N[C@@H](CCCN=C(N)N)C(=O)NCC(N)=O)NC(=O)[C@H](CC(N)=O)NC1=O` [listing 1 of 2 here], in the assay filed under Rattus norvegicus [1], the Kb is 26.3 nM.

As for `NC(=O)CC[C@@H]1NC(=O)[C@H](Cc2ccccc2)NC(=O)[C@@H](Cc2c[nH]c3ccccc23)NC(=O)CC2(CCCCC2)SSC[C@@H](C(=O)N2CCC[C@H]2C(=O)N[C@@H](CCCN=C(N)N)C(=O)NCC(N)=O)NC(=O)[C@H](CC(N)=O)NC1=O` [listing 2 of 2 here], the ED50 in the assay filed under Rattus norvegicus [2] came to 27 nM.

Turning to `CCNC(=O)CNC(=O)[C@H](CCCN=C(N)N)NC(=O)[C@@H]1CCCN1C(=O)[C@@H]1CSSC2(CCCCC2)CC(=O)N[C@H](Cc2c[nH]c3ccccc23)C(=O)N[C@@H](Cc2ccccc2)C(=O)N[C@@H](CCC(N)=O)C(=O)N[C@@H](CC(N)=O)C(=O)N1` [listing 1 of 2 here], in the assay listed under Rattus norvegicus [1], the Kb was 32.4 nM.

`CCNC(=O)CNC(=O)[C@H](CCCN=C(N)N)NC(=O)[C@@H]1CCCN1C(=O)[C@@H]1CSSC2(CCCCC2)CC(=O)N[C@H](Cc2c[nH]c3ccccc23)C(=O)N[C@@H](Cc2ccccc2)C(=O)N[C@@H](CCC(N)=O)C(=O)N[C@@H](CC(N)=O)C(=O)N1` [listing 2 of 2 here] returned an ED50 in the assay listed under Rattus norvegicus [2] of 32.9 nM.

For the molecule `CC[C@H](C)[C@@H]1NC(=O)[C@H](Cc2ccccc2)NC(=O)[C@@H](Cc2c[nH]c3ccccc23)NC(=O)CC2(CCCCC2)SSC[C@@H](C(=O)N2CCC[C@H]2C(=O)N[C@@H](CCCN=C(N)N)C(=O)NCC(N)=O)NC(=O)[C@H](CC(N)=O)NC1=O` [listing 1 of 2 here], the Kb was 7.94 nM in the assay listed under Rattus norvegicus [3] and 30.9 nM in the assay listed under Rattus norvegicus [1].

With `CC[C@H](C)[C@@H]1NC(=O)[C@H](Cc2ccccc2)NC(=O)[C@@H](Cc2c[nH]c3ccccc23)NC(=O)CC2(CCCCC2)SSC[C@@H](C(=O)N2CCC[C@H]2C(=O)N[C@@H](CCCN=C(N)N)C(=O)NCC(N)=O)NC(=O)[C@H](CC(N)=O)NC1=O` [listing 2 of 2 here], the results for the ED50 in the assay listed under Rattus norvegicus [4] and in the assay listed under Rattus norvegicus [2] were 8.3 nM and 30.9 nM, respectively.

For the molecule `CC[C@H](C)[C@@H]1NC(=O)[C@H](Cc2ccccc2)NC(=O)[C@@H](Cc2ccccc2)NC(=O)CC2(CCCCC2)SSC[C@@H](C(=O)N2CCC[C@H]2C(=O)N[C@@H](CCCN=C(N)N)C(=O)NCC(N)=O)NC(=O)[C@H](CC(N)=O)NC1=O` ([dF]FINCPRG-NH2; linker N-5 via X1) [listing 1 of 2 here], the Kb in the assay listed under Rattus norvegicus [3] is 8.13 nM; in the assay filed under Rattus norvegicus [1] it was 44.7 nM.

On to `CC[C@H](C)[C@@H]1NC(=O)[C@H](Cc2ccccc2)NC(=O)[C@@H](Cc2ccccc2)NC(=O)CC2(CCCCC2)SSC[C@@H](C(=O)N2CCC[C@H]2C(=O)N[C@@H](CCCN=C(N)N)C(=O)NCC(N)=O)NC(=O)[C@H](CC(N)=O)NC1=O` ([dF]FINCPRG-NH2; linker N-5 via X1) [listing 2 of 2 here], for which the ED50 in the assay listed under Rattus norvegicus [4] is 0.87 M; in the assay listed under Rattus norvegicus [2], 46.6 nM.

As to `CC[C@H](C)[C@@H]1NC(=O)[C@@H](Cc2c[nH]c3ccccc23)NC(=O)CC2(CCCCC2)SSC[C@@H](C(=O)N2CCC[C@H]2C(=O)N[C@@H](CCCN=C(N)N)C(=O)NCC(N)=O)NC(=O)[C@H](CC(N)=O)NC(=O)[C@H](CCC(N)=O)NC1=O` ([dW]IQNCPRG-NH2; linker N-5 via X1) [listing 1 of 2 here], the Kb in the assay filed under Rattus norvegicus [3] is > 1380 nM.

Regarding `CC[C@H](C)[C@@H]1NC(=O)[C@@H](Cc2c[nH]c3ccccc23)NC(=O)CC2(CCCCC2)SSC[C@@H](C(=O)N2CCC[C@H]2C(=O)N[C@@H](CCCN=C(N)N)C(=O)NCC(N)=O)NC(=O)[C@H](CC(N)=O)NC(=O)[C@H](CCC(N)=O)NC1=O` ([dW]IQNCPRG-NH2; linker N-5 via X1) [listing 2 of 2 here], in the assay listed under Rattus norvegicus [4], the ED50 is < 1680 nM.
